Experimental data taken from ChEMBL document CHEMBL1129461 (J Med Chem, 1996).

What was measured:
[1] = biological target: T1, Protein kinase C beta type (Homo sapiens, UniProt P05771); assay: Evaluated against recombinant human Protein kinase C beta 1
Method in brief: (§1)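 Recombinant human PKC isozymes expressed in SF9 cells via baculovirus, partly purified (50–90%). 32P transfer from 30 μM [32P]ATP to 200 μg/mL histone IIIS in 20 mM Hepes pH 7.5, 10 mM MgCl2, EGTA, CaCl2, phosphatidylserine, and diacylglycerol at the isozyme-dependent level giving half-maximal activation. 10 min at 30 °C, TCA stop, filter counting. No-lipid background subtracted.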

[2] = biological target: T1, Protein kinase C beta type; assay: Evaluated against recombinant human Protein kinase C beta 2; method in brief: as §1
[3] = biological target: Protein kinase C gamma type (Homo sapiens, UniProt P05129); assay: Evaluated against recombinant human Protein kinase C gamma; method in brief: as §1
[4] = biological target: Protein kinase C delta type (Homo sapiens, UniProt Q05655); assay: Evaluated against recombinant human Protein kinase C delta; method in brief: as §1
Sequence of Protein kinase C delta type (Q05655 whole entry): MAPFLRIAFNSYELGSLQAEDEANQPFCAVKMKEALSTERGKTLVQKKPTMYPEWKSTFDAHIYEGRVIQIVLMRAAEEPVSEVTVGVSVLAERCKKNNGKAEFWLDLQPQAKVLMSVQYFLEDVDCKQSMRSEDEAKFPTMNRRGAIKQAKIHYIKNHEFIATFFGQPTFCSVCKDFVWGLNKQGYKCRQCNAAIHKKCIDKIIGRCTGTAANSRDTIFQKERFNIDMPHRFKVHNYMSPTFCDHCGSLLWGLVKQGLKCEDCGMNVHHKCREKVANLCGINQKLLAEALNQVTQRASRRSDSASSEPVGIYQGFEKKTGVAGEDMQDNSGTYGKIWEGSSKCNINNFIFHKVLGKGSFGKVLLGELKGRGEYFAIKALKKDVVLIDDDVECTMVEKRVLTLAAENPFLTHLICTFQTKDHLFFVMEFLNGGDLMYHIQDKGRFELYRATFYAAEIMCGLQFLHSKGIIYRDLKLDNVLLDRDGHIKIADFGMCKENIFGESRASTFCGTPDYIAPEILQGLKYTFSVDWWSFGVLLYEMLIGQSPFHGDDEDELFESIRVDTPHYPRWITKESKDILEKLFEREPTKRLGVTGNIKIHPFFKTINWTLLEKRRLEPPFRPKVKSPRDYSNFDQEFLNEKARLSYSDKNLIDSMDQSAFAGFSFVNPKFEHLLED

[5] = biological target: Protein kinase C alpha type (Homo sapiens, UniProt P17252); assay: Evaluated against recombinant human Protein kinase C alpha; method in brief: as §1
[6] = biological target: T2, Protein kinase C epsilon type (Homo sapiens, UniProt Q02156); assay: Evaluated against recombinant human Protein kinase C epsilon; method in brief: as §1
T2 sequence (Q02156 whole entry): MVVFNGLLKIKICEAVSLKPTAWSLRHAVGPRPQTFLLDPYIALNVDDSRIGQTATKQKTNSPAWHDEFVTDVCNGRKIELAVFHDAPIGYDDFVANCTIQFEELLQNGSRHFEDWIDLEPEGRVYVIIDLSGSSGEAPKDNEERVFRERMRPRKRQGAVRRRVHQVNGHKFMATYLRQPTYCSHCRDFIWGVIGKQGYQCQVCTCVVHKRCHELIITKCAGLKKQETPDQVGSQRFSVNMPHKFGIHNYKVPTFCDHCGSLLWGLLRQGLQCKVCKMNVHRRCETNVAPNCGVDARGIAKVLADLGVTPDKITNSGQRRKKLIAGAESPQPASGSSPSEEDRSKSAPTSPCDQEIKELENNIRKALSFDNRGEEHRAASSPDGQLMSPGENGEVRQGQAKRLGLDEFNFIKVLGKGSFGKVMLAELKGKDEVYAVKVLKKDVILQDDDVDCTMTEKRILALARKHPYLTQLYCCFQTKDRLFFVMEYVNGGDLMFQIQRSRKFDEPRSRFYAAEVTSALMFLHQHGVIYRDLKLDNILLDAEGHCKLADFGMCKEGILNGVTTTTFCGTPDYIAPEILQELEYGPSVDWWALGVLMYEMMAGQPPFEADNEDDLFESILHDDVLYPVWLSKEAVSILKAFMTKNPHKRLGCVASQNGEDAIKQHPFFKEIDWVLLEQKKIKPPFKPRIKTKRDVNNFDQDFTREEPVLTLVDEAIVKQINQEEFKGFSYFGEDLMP

[7] = biological target: Protein kinase C eta type (Homo sapiens, UniProt P24723); assay: Evaluated against recombinant human Protein kinase C eta; method in brief: as §1
Sequence of Protein kinase C eta type (P24723 whole entry): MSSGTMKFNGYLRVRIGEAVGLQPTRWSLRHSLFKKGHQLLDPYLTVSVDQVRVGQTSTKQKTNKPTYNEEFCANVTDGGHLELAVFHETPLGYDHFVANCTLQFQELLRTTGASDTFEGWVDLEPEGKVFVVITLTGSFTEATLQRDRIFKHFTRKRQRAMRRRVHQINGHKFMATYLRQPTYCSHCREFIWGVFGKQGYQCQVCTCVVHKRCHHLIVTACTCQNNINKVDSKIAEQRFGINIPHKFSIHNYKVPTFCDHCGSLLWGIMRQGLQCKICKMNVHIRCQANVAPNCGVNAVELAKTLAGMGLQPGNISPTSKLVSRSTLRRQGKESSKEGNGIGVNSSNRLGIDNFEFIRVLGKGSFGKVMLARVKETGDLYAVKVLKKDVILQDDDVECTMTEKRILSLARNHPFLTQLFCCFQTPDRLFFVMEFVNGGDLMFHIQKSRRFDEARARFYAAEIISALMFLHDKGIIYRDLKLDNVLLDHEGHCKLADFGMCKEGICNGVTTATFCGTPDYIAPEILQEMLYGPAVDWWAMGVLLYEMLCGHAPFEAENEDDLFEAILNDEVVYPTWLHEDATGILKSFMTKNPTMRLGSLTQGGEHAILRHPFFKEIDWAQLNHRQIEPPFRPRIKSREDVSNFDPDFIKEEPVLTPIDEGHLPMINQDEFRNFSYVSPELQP

[8] = Evaluated against bovine heart Protein Kinase A (PKA)
[9] = biological target: neutrophil superoxide release (Homo sapiens); assay: Inhibition of neutrophil superoxide release
[10] = Inhibition of rat brain Ca 2+/Calmodulin dependent kinase
Method in brief: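 Ca2+/calmodulin kinase isolated from rat brain homogenate; 50 mM Tris-HCl pH 7.5, 5 mM β-mercaptoethanol, 400 μM EGTA, 700 μM CaCl2, 10 mM MgCl2, 200 μg/mL histone type HA, 30 μM [γ-32P]ATP, inhibitor in DMSO. Room temperature 10 min, ice-cold TCA plus BSA stop, precipitate filtered and β-counted.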

[11] = biological target: Proto-oncogene tyrosine-protein kinase Src (Homo sapiens, UniProt P12931); assay: Inhibition of src Protein Tyrosine Kinase
Sequence of Proto-oncogene tyrosine-protein kinase Src (P12931 2-536 limits assumed): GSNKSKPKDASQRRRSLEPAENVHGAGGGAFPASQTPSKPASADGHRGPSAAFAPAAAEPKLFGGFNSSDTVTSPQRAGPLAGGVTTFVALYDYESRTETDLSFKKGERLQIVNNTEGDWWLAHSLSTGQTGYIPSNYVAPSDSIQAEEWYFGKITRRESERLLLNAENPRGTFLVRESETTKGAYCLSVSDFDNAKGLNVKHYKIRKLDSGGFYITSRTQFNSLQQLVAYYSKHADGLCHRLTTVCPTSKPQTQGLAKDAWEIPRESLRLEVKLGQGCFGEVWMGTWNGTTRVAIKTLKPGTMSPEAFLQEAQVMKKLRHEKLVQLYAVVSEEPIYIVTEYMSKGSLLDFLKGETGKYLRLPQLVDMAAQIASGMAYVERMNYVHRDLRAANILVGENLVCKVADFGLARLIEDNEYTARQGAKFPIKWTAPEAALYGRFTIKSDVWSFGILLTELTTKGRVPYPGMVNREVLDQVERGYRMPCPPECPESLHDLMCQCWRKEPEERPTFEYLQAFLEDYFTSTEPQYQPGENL
Method in brief: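 p60src tyrosine kinase with Raytide peptide substrate, run by the supplier's protocol except that Triton X-100 replaced Brij 35.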

T1 sequence (P05771 whole entry): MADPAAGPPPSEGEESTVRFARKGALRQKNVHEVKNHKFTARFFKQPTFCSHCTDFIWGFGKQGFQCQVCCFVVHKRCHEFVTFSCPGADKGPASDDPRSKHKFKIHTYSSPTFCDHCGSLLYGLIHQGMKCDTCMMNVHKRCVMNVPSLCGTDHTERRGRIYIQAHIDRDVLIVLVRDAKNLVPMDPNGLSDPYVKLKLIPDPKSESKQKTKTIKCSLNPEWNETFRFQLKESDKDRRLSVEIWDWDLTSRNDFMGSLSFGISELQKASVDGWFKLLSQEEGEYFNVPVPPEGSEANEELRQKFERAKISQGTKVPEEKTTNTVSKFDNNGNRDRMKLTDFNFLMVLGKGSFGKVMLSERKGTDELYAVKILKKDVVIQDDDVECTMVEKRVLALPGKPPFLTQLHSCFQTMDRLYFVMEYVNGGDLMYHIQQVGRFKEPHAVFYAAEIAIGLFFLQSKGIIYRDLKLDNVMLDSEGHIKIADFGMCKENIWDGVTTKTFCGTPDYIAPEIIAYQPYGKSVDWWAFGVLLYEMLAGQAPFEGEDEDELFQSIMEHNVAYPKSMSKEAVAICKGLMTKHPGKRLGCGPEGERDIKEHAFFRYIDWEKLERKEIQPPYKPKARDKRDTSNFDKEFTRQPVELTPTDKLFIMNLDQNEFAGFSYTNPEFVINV

Compound	IC50 [1]	IC50 [2]	IC50 [3]	IC50 [4]	IC50 [5]	IC50 [6]	IC50 [7]	IC50 [8]	IC50 [9]	IC50 [10]	IC50 [11]
O=C(NC(COC(=O)c1cc(O)c(C(=O)c2c(O)cccc2C(=O)O)c(O)c1)Cc1ccc(O)cc1)c1ccc(O)cc1 (centres undefined)	3600 nM	3000 nM	2900 nM	820 nM	18000 nM	> 50000 nM	2300 nM	> 50000 nM	–	–	–
O=C(OCCCCc1ccc(O)cc1)c1cc(O)c(C(=O)c2c(O)cccc2C(=O)O)c(O)c1	960 nM	370 nM	1400 nM	290 nM	3300 nM	30000 nM	250 nM	> 50000 nM	–	–	–
COC(=O)c1cccc(O)c1C(=O)c1c(O)cc(C(=O)OC[C@@H](Cc2ccc(O)cc2)NS(=O)(=O)c2ccccc2)cc1O	2200 nM	340 nM	4500 nM	360 nM	18000 nM	38000 nM	< 50 nM	> 50000 nM	930 nM	–	–
CS(=O)(=O)NC(COC(=O)c1cc(O)c(C(=O)c2c(O)cccc2C(=O)O)c(O)c1)Cc1ccc(O)cc1 (centres undefined)	220 nM	430 nM	5000 nM	410 nM	23000 nM	> 50000 nM	390 nM	> 50000 nM	–	–	–
O=C(NC1CCCC1OC(=O)c1cc(O)c(C(=O)c2c(O)cccc2C(=O)O)c(O)c1)c1ccc(O)cc1 (centres undefined)	40 nM	50 nM	10 nM	0.9 nM	40 nM	50 nM	0.6 nM	–	–	–	–
O=C(N[C@@H]1CNCCC[C@H]1OC(=O)c1cc(O)c(C(=O)c2c(O)cccc2C(=O)O)c(O)c1)c1ccc(O)cc1 [BALANOL]	–	–	–	20 nM	–	–	–	40 nM	–	30 nM	> 10000 nM
O=C(OC1CCCC1Cc1ccc(O)cc1)c1cc(O)c(C(=O)c2c(O)cccc2C(=O)O)c(O)c1 (stereo in doubt; 20b)	20 nM	20 nM	130 nM	30 nM	160 nM	500 nM	10 nM	–	–	–	–
O=C(NC(COC(=O)c1cc(O)c(C(=O)c2c(O)cccc2C(=O)O)c(O)c1)Cc1ccc(O)cc1)c1ccccc1 (centres undefined)	–	2800 nM	–	22000 nM	45000 nM	> 50000 nM	18000 nM	> 50000 nM	–	–	–
CN(C)C(COC(=O)c1cc(O)c(C(=O)c2c(O)cccc2C(=O)O)c(O)c1)Cc1ccc(O)cc1 (centres undefined)	880 nM	500 nM	4200 nM	270 nM	4000 nM	30000 nM	1400 nM	> 50000 nM	–	–	–
O=C(OCC(COc1ccc(O)cc1)NS(=O)(=O)c1ccccc1)c1cc(O)c(C(=O)c2c(O)cccc2C(=O)O)c(O)c1 (centres undefined)	1600 nM	830 nM	1600 nM	220 nM	18000 nM	47000 nM	500 nM	> 50000 nM	–	–	–
O=C(OCC(Cc1ccc(O)cc1)NS(=O)(=O)c1ccc2ccccc2c1)c1cc(O)c(C(=O)c2c(O)cccc2C(=O)O)c(O)c1 (centres undefined)	2800 nM	1800 nM	2700 nM	2600 nM	3200 nM	39000 nM	35000 nM	> 50000 nM	–	–	–
Cc1ccc(S(=O)(=O)N2CCC[C@@H](OC(=O)c3cc(O)c(C(=O)c4c(O)cccc4C(=O)O)c(O)c3)[C@H](NC(=O)c3ccc(O)cc3)C2)cc1	70 nM	20 nM	3500 nM	4200 nM	6100 nM	15000 nM	100 nM	> 150000 nM	–	–	–
